Screening data deposited in PubChem by Johns Hopkins Ion Channel Center.
hERG rescue = shields human hERG channel from block by proarrhythmic agents. activation (rescue from dofetilide block), less the hit threshold, % at 10 µM. Q12809. AID 1511. actives 0.51% (n = 310,000). CHO-hERG, FluxOR thallium flux, dofetilide IC70 present;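 active = activation above the mean of controls blocked by dofetilide plus 5 SD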;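 also: thallium influx through hERG after potassium depolarization seen as dye fluorescence rise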
KCNQ1 inh = inhibitors of human KCNQ1 potassium channel; CHO-K1 KCNQ1, FluxOR thallium flux fluorescence; hits give high values; B-score at 10 µM; actives 1.3% (n = 310,000);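 active = compounds whose thallium flux B-score, printed positive for inhibition, exceeds three library SD while starting fluorescence stays within three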;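 also: channel opened by potassium depolarization with thallium stimulus after 20 min compound exposure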
KCNK9 inh = blocks the human KCNK9 two-pore domain potassium channel; HEK293 KCNK9, FluxOR thallium flux fluorescence; hits give low values; Q9NPC2; actives 1.2% (n = 310,000); B-score at 10 µM;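 active = ratio B-score over 3 SD below the library mean, with starting fluorescence within 5 SD of its mean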;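 also: negative B-score means less thallium flux so channel inhibition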
KCNQ1 act = potentiates or activates the human KCNQ1 potassium channel; P51787; CHO-K1 KCNQ1, thallium flux FluxOR fluorescence; hits give high values; B-score at 10 µM; actives 0.35% (n = 310,000); AID 2648;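 active = fluorescence ratio B-score, a plate-corrected score, at least three library SD, with initial intensity B-score within 5 SD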
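Material: CHO-K1 cells stably expressing KCNQ1. Medium: assay buffer for compound exposure, DMSO matched across wells. Reagent: K+/Tl+ depolarizing stimulus. Compound dosing: single-concentration screen. Times: 37 °C overnight plating, 90-min dark dye load, 20-min compound pretreatment. Technique: FluxOR Tl+ flux fluorescence.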
KCNK3 block = human KCNK3 channel inhibition, primary screen. AID 602410. actives 0.84% (n = 340,000). B-score at 10 µM. O14649. CHO-KCNK3 thallium flux, FluxOR fluorescence; hits give low values;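 active = B-score under library mean minus 4 SD, starting fluorescence ratio at most library mean plus 5 SD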;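 also: more negative B-score means stronger inhibition of thallium flux through KCNK3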
Target sequence (O14649 whole entry, looked up): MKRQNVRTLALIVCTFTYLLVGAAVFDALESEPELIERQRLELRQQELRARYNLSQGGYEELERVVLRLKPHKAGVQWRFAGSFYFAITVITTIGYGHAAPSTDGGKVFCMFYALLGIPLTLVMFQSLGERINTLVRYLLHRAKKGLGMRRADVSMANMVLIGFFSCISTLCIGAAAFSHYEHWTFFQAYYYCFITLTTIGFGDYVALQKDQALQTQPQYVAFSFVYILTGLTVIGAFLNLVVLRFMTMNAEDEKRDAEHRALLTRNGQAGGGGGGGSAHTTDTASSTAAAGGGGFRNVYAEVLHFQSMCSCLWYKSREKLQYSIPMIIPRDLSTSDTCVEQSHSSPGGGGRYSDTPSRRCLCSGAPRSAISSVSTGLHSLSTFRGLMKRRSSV
KCNQ1 inh valid = human KCNQ1 channel inhibition, validation assay | shares compounds with KCNQ1 inh | KCNQ1 cell line, FluxOR thallium flux fluorescence | inhibition, % at 10 µM | actives 93% (n = 1,600) | AID 588353;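 active = primary screen active, with duplicate mean exceeding buffer control mean plus 3 SD of buffer wells, cut at about 28% in these data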
CHO KCNQ1 ctr = KCNQ1 inhibitor counter-screen hit in parental CHO cells. shares compounds with KCNQ1 inh. parental CHO-K1, FluxOR thallium flux fluorescence ratio; hits give low values; zero means no signal rise above baseline. fluorescence ratio (Tl flux) at 10 µM. actives 21% (n = 1,600);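 active = mean of duplicate thallium-flux fluorescence ratios in parental host cells more than 5 SD below the buffer control mean, cut at about 0.38 in these data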;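 also: ratio is peak minus minimum fluorescence divided by baseline fluorescence; actives read low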
KCNQ1 ephys val = confirmation of human KCNQ1 potassium channel inhibitors by electrophysiology; shares compounds with KCNQ1 inh; KCNQ1-CHO cells, automated patch clamp current; calls only at 10 µM; actives 20% (n = 490); AID 624120;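 active = KCNQ1 current drop exceeding 3 SD of negative control wells, seen in both duplicate runs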;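 also: steady state current during a 2 s step from -80 to +40 mV; negative values mean current inhibition and positive values mean potentiation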
KCNQ2 inh = rat KCNQ2 inhibition in KCNQ1 inhibitor specificity screen; AID 651746; actives 71% (n = 1,600); KCNQ2 cells, FluxOR thallium flux fluorescence; shares compounds with KCNQ1 inh; inhibition, % at 10 µM;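 active = mean percent inhibition of the KCNQ2 thallium signal more than 5 SD above the buffer-only control wells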;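 also: KCNQ2 expressed in CHO cells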
KCNQ1-KCNE1 inh = KCNQ1 inhibitor that also blocks human KCNQ1/KCNE1 channel; KCNQ1/KCNE1 cells, FluxOR thallium flux fluorescence; actives 77% (n = 1,600); inhibition, % at 10 µM; shares compounds with KCNQ1 inh;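 active = mean percent inhibition of duplicate wells above the buffer-only control mean plus 3 SD of those controls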
Hits are given with their value; i = inactive; nt = no result given; + = active, no number. Shown are actives, neighbours in structure and some others; about 3.1% of the full set was active somewhere.

SMILES	hERG rescue	KCNQ1 inh	KCNK9 inh	KCNQ1 act	KCNK3 block	KCNQ1 inh valid	CHO KCNQ1 ctr	KCNQ2 inh	KCNQ1-KCNE1 inh	others
O=C(Nc1cccc(Cl)c1)Nc1ccnc(-c2cccnc2)n1	i	6	i	i	i	74	i	i	i
CC(NS(=O)(=O)OCC(Cl)(Cl)Cl)c1ccc(Br)cc1 (configuration not stated)	i	7	i	i	i	126.5	i	73.3%	104.0%	KCNQ1 ephys val=i
CCN(CC)CCNC(=S)Nc1ccc2nc(N3CCN(C)CC3)cc(C)c2c1	i	i	i	i	i	nt	nt	nt	nt
Cn1cnnc1SCC(=O)NC1CCCC1	i	i	i	i	i	nt	nt	nt	nt
CC(C)CC(NS(=O)(=O)OCC(Cl)(Cl)Cl)c1ccccc1 (configuration not stated)	i	12	i	i	i	55.5	i	65.3%	i
CCCC(=O)NCc1nc2ccccc2n1CC(=O)c1ccccc1	i	i	i	i	i	nt	nt	nt	nt
O=C(Nc1ccc(Cl)cc1)NC1CCCCC1Cc1ccco1 (configuration not stated)	i	8	i	i	i	126	i	77%	102%	KCNQ1 ephys val=+
COc1ccc(-c2csc3ncnc(N4CCN(S(=O)(=O)c5cccs5)CC4)c23)cc1	i	8	i	i	i	84.0	i	100.0%	76.0%
Cc1cc(C)c(CSc2ncc(-c3ccc([N+](=O)[O-])cc3)[nH]2)c(C)c1	i	16	i	i	i	140	i	93%	184%	KCNQ1 ephys val=i
CC(=O)OC1CCC2C3CCc4cc(O)ccc4C3CCC12C (configuration not stated)	nt	nt	nt	nt	i	nt	nt	nt	nt
O=C(NC(NC1CCS(=O)(=O)C1)C(Cl)(Cl)Cl)c1ccc(Br)cc1 (configuration not stated)	i	10	i	i	i	64	i	88%	36%
O=C(Nc1cc(Cl)cc(Cl)c1)C(c1ccccc1)N1CCCCC1 (configuration not stated)	i	8	i	i	i	120	0.36	122%	114%
CN1N=C2c3ccccc3CCC2C1c1ccc(C(F)(F)F)cc1 (configuration not stated)	i	i	i	i	nt	nt	nt	nt	nt
O=C(CN(Cc1ccccc1)C(=O)c1csnn1)NCc1ccccc1	i	i	i	i	i	nt	nt	nt	nt
Cc1cc(C)c2c(N)c(C(=O)c3ccc(Cl)c(Cl)c3)sc2n1	i	i	i	i	i	nt	nt	nt	nt
O=C(Nc1ccccc1)Nc1cc(Cl)cc(Cl)c1	i	10	i	i	i	28	i	78%	i
CC(C)CCNC(=O)CCn1c(=S)oc2ccccc21	i	i	i	i	i	nt	nt	nt	nt
O=C(NNS(=O)(=O)c1ccc(Br)cc1)c1csnn1	nt	nt	nt	nt	i	nt	nt	nt	nt
Cc1ccc(O)c(-c2cc(C(=O)Nc3cccnc3)[nH]n2)c1	i	i	i	i	i	nt	nt	nt	nt
COc1ccccc1NC(=O)CN1CCN(C2c3ccccc3-c3ccccc32)CC1	i	7	i	i	i	107.5	i	100.0%	155.0%	KCNQ1 ephys val=i
COc1ccc(-c2csc3ncnc(N4CCN(c5cccc(OC)c5)CC4)c23)cc1	i	10	i	i	i	134.5	i	113.7%	119.0%	KCNQ1 ephys val=i
O=C(Nc1ccccc1N1CCCC1)C1CCN(S(=O)(=O)c2ccccc2C(F)(F)F)CC1	i	i	i	i	i	nt	nt	nt	nt
CC1(C)CC(=O)C(N=Nc2ccc(S(=O)(=O)N3CCOCC3)cc2)=C(O)C1	i	i	i	i	i	nt	nt	nt	nt
CCOc1nc(Nc2ccc(OC)c(Cl)c2)nc(N2CCN(c3ccc(OC)cc3)CC2)n1	i	7	i	i	i	114	i	79%	144%	KCNQ1 ephys val=i
O/N=C\c1ccc2noc(-c3ccc(Cl)cc3)c2c1	i	i	i	i	i	nt	nt	nt	nt
SMILES	hERG rescue	KCNQ1 inh	KCNK9 inh	KCNQ1 act	KCNK3 block	KCNQ1 inh valid	CHO KCNQ1 ctr	KCNQ2 inh	KCNQ1-KCNE1 inh	others
COc1ccc(-c2csc3ncnc(N4CCN(c5cccc(C)c5C)CC4)c23)cc1	i	7	i	i	i	93.5	i	68.3%	148.5%	KCNQ1 ephys val=i
O=C(Nc1ccccc1N1CCCCC1)C1CCN(S(=O)(=O)c2ccccc2C(F)(F)F)CC1	i	11	i	i	i	64	i	101%	82%
CN1CCN(S(=O)(=O)c2ccc(NC(=O)Nc3cccc(Cl)c3)cc2)CC1	i	11	i	i	i	62	i	65%	i
CCOC(=O)Cc1csc(NC(=O)c2c(O)c3c(n(CC(C)C)c2=O)CCCC3)n1	i	7	i	i	i	79	i	72%	107%
CCCCn1c(=N)n(CC(=O)C(C)(C)C)c2ccccc21	i	i	i	i	i	nt	nt	nt	nt
CCc1ccc(NC(=O)c2cccc(C(=O)Nc3ccc(CC)cc3)n2)cc1	i	i	i	i	i	nt	nt	nt	nt
COc1cc(/C=C2\SC(=S)N(CC(=O)Nc3ccccn3)C2=O)cc(OC)c1OC	i	i	i	i	i	nt	nt	nt	nt
Cc1onc(-c2ccccc2Cl)c1C(=O)N(C)C1CCCCC1	i	i	i	i	i	nt	nt	nt	nt
CCOC(=O)CN1C(=O)N[C@@H](c2ccco2)C(C(C)=O)=C1C	i	i	i	i	i	nt	nt	nt	nt
O=CN1CCN(C(=O)CC(c2ccccc2)c2cc(Br)ccc2O)CC1 (configuration not stated)	i	i	i	i	i	nt	nt	nt	nt
CC(=O)c1ccc(NC(=S)NC2CCCC(C)C2C)cc1 (configuration not stated)	i	7	i	i	i	47	i	i	34%
Cc1ccc(Nc2nc(Nc3ccc(C)cc3)nc(SC3=NCCS3)n2)cc1	i	i	i	i	i	nt	nt	nt	nt
CCc1ccc(C(O)(C(C)C)C(CN2CCOCC2)c2ccccc2)cc1 (configuration not stated)	i	6	i	i	i	65	i	i	80%
CCCn1c2c(c(O)c(C(=O)Nc3nc(C)cs3)c1=O)CCCC2	i	i	i	i	nt	nt	nt	nt	nt
O=C(Nc1ccc(Br)cc1)c1ccc(F)c(S(=O)(=O)NCc2cccs2)c1	i	7	i	i	i	140	i	92%	130%
CCOC(=O)c1c(NC(=O)CSc2nnc(-c3c[nH]c4ccccc34)n2C)sc2c1CCCC2	i	7	i	i	i	64	i	65%	i
